# High-throughput results (PubChem BioAssay)
# TRPML3 agonist – activates the human TRPML3 channel. 220,000 tested, 0.29% active. activation, % at 3 µM. HEK293 TRPML3-YFP, Fluo-8 calcium fluorescence; 100% = the carbachol control signal;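 active = activation above its plate's cutoff, the mean activation of the plate's test wells plus 3 SD, cut at about 12% in these data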;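 also: 0% = DMSO only wells and 100% = carbachol wells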
# Target sequence (Q8TDD5 whole entry, looked up): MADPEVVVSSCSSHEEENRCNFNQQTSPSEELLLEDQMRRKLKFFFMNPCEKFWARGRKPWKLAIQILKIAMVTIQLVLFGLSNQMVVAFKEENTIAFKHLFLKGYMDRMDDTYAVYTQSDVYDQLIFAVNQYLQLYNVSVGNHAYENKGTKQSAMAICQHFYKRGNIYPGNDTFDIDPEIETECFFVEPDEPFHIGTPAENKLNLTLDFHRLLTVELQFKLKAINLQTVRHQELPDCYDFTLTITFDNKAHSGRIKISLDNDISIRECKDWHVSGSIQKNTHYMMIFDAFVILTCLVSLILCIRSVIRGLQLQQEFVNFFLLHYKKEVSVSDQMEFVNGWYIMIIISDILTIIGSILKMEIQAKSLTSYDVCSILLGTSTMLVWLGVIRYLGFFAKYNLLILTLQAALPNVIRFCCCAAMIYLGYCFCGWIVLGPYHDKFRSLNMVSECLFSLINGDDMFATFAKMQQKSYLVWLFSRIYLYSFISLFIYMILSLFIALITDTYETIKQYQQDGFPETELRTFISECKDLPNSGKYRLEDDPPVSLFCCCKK
#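 Test system – HEK293 line with stable expression of human TRPML3-YFP channel · Control set – carbachol 87 µM final as high control (100%), DMSO as low control (0%) · Signal – Fluo-8 calcium dye fluorescence, ex 470-495, em 515-575 nm · Incubation – 1-h 37 °C dye load, 5-s basal, 120-s post-compound reads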
# VIM-2 inhibitor – inhibitors of Pseudomonas aeruginosa VIM-2 metallo-beta-lactamase; inhibition, % at 5.6 µM; AID 1527; 290,000 tested, 0.89% active; purified VIM-2, nitrocefin hydrolysis, epi-absorbance fluorescence;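 active = inhibition above the mean of all tested compounds plus 3 SD, cutoff set per screening run, cut at about 7.5% in these data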;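 also: red hydrolysis product quenches plate fluorescence so inhibitors raise well fluorescence; 0% = enzyme with DMSO and 100% = DMSO without enzyme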
# CRFR2-BP antag – CRF-BP/CRF-R2 complex antagonism. AID 588475. HEK293 CRF-R2/CRF-BP, CRF-induced calcium fluorescence. inhibition, % at 11.8 µM. 350,000 tested, 0.59% active;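 active = inhibition of the ligand-induced calcium signal above about 50% at the single tested concentration, limit read from the data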
# CRFBP-R2 agonist – agonists of human CRF-binding protein/CRF-R2 receptor complex; HEK293 CRF-R2/CRF-BP, calcium dye fluorescence (FLIPR); percent of saturating CRF peptide response; activation, % at 13.2 µM; 350,000 tested, 0.46% active; AID 588473;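 active = activation of at least 50%, plus an integration ratio under a set limit after plate pattern correction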;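 also: plate controls were neutral control wells without compound for no effect and CRF at EC100 for full effect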
# IMP-1 inh – blocks Pseudomonas aeruginosa IMP-1 metallo-beta-lactamase. purified IMP-1, nitrocefin hydrolysis, epi-absorbance fluorescence. inhibition, % at 5.6 µM. 290,000 tested, 0.45% active;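 active = inhibition above the mean plus 3 SD of all compounds in the same screening run, cut at about 4.5% in these data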;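 also: 0% = IMP-1 with DMSO and 100% = DMSO wells lacking enzyme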
#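 system = purified recombinant IMP-1 beta-lactamase | amount = 0.2 nM IMP-1, as dispensed | medium = HEPES buffer pH 7.1 with ZnSO4 and Brij 35 | times = 25 °C, 15 min preincubation, 25 min reaction | detection = plate fluorescence quenching by hydrolysis product, ex 480/em 530 nm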
# zfTRPN1 agonist – zebrafish TRPN1 (NompC) channel agonism. HEK293 zebrafish TRPN1-YFP, Fluo-8 calcium fluorescence; 100% = response to 87 µM carbachol. activation, % at 3 µM. 220,000 tested, 0.18% active;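 active = activation above its plate's cutoff, the mean activation of test wells on that plate plus 3 SD, cut at about 19% in these data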;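 also: 0% = DMSO alone and 100% = 87 µM carbachol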
#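 System: zebrafish TRPN1-YFP in HEK293 cells / Dosing: 3 µM single point / Timing: dye loading 1 h at 37 °C, then 30 min room temperature / Signal: Fluo-8 calcium fluorescence, excitation 470-495 nm, emission 515-575 nm / Read-out basis: percent activation from peak over basal fluorescence ratio, control-normalized / Control set: high carbachol 87 µM, low DMSO alone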
# * hit, by the source's call; · = no result given. Shown are actives, neighbours in structure and some others; about 2.1% of the full set was active somewhere.
SMILES,TRPML3 agonist,VIM-2 inhibitor,CRFR2-BP antag,CRFBP-R2 agonist,IMP-1 inh,zfTRPN1 agonist
Cc1cc(NC(=O)C(C)C)ncc1NC(=O)c1ccco1,·,2.4,·,·,-0.8,·
Cc1ccc(S(=O)(=O)N2CCC(c3nc4c(nnn4Cc4ccccc4)c(=O)[nH]3)CC2)cc1,0.2,-1.0,63.5*,1.9,-5.0,-0.8
S=c1[nH]nc(-c2ccc(Cl)cc2)n1CCCN1CCOCC1,1.0,8.4*,-4.6,1.1,-2.6,0.2
COc1cc2c(cc1OC)CN(C(=O)C1CCN(S(=O)(=O)c3ccccc3F)CC1)CC2,·,-0.2,-5.9,1.1,-1.4,·
COc1ccc(/C=N/Nc2snc(SC)c2C#N)cc1OC,-0.2,-0.9,-14.1,1.1,-2.3,-0.1
CCOC(=O)/C(=N\Nc1ccc(C(C)=O)cc1)c1csc(Nc2ccccc2)n1,1.2,-3.9,-97.1,74.1*,-2.1,0.1
O=C(O)c1ccccc1-c1c2cc(I)c(=O)c(I)c-2oc2c(I)c(O)c(I)cc12,·,·,-254.5,242.8*,·,·
COc1cc(C#Cc2c(-c3ccccc3)n(C)c3ccccc23)cc(OC)c1,·,3.2,51.3*,-1.6,0.2,·
CCOc1ccccc1NC(=O)C1CCCN1S(=O)(=O)c1ccccc1C(F)(F)F (centres undefined),·,·,82.0*,-0.5,·,·
O=C1/C(=C/c2cccs2)CCC/C1=C\c1cccs1,·,-2.3,-15.7,7.5,5.6*,·
O=C(Nc1ncc2c(n1)-c1ccccc1CC2)c1cccc(Cl)c1,-0.6,-2.7,-34.3,-2.5,-2.1,-2.3
COc1ccc2ccccc2c1C1NC(=O)NC(C)=C1[N+](=O)[O-] (centres undefined),·,-3.7,-8.1,5.4,-4.5,·
CCCc1cc(=O)oc2c(CN3CCCC3)c(O)c(Cl)cc12,0.6,-2.8,-7.3,1.2,-0.1,0.7
CCCC(=O)OCCNc1cc(Sc2nc3ccccc3[nH]2)c2nonc2c1[N+](=O)[O-],0.2,0.8,90.5*,-3.0,-1.4,-1.0
O=[N+]([O-])c1cc([N+](=O)[O-])c(Oc2c(F)cccc2F)cc1NN1CCCCC1,·,2.0,1.4,-0.8,-0.6,·
COc1cc2[nH]c(=O)n(CCCCCC(=O)NC3CCCC3)c(=O)c2cc1OC,·,-1.5,66.9*,1.6,-1.1,·
COc1cccc(CNC(=O)[C@H](C)NC(=O)C2CCN(S(=O)(=O)c3ccccc3)CC2)c1,·,-1.0,7.0,0.3,-3.6,·
Cc1ccccc1C(=O)Nc1ccccc1C(=O)N1CCC(C)CC1,·,-0.8,-1.5,-1.4,0.1,·
NC(=O)COc1ncn(-c2ccccc2)n1,0.7,0.4,57.2*,1.0,-2.6,0.4
CC1(C)CC(=O)C(C2C3=C(CC(C)(C)CC3=O)Oc3c(Br)cc(Br)cc32)=C(O)C1 (centres undefined),·,0.1,47.5,82.4*,-0.1,·
Cc1nn(CC(=O)N(C)c2c(N)n(Cc3ccccc3)c(=O)[nH]c2=O)c(C)c1[N+](=O)[O-],·,·,-5.5,2.0,·,·
Cc1cccc(NC(=O)c2cccc([N+](=O)[O-])c2O)c1C,·,·,58.7*,44.8,·,·
COc1ccc(CC(=O)Nc2ccc(S(=O)(=O)N(C)C3CCN(C)CC3)cc2)cc1,·,·,-1.1,-0.2,·,·
CSc1nc2nccc(-c3ccc4c(c3)OCO4)n2n1,0.5,10.8*,7.7,-3.7,-5.8,-1.3
COc1ccccc1N1C(=O)c2cccc3c(C(=O)O)ccc(c23)C1=O,0.5,-3.5,-18.7,1.6,0.2,-0.9
SMILES,TRPML3 agonist,VIM-2 inhibitor,CRFR2-BP antag,CRFBP-R2 agonist,IMP-1 inh,zfTRPN1 agonist
O=C1C(NS(=O)(=O)c2ccc(Cl)cc2)=C(N2CCCCC2)C(=O)c2ccccc21,0.0,9.3*,-59.2,-14.0,0.1,0.4
N#C/C(=C\c1ccc([N+](=O)[O-])o1)c1nc2ccccc2[nH]1,1.0,1.4,-80.9,66.5*,-1.0,1.6
CSc1ccc(CCNC(=O)c2ccc(CS(=O)Cc3ccc(Cl)cc3)o2)cc1 (centres undefined),·,-1.8,79.5*,2.3,-2.2,·
NNC(=S)NC1CCS(=O)(=O)C1 (centres undefined),-1.2,0.1,108.3*,5.0,-0.3,-1.0
CCc1ccc(OCCCCN(C)Cc2ccccc2)cc1,·,0.2,-31.8,2.6,-1.1,·
Cc1ccc(Cn2nnc3c(=O)[nH]c(C4CCN(S(=O)(=O)c5ccccc5)CC4)nc32)cc1,0.5,-1.5,21.9,-7.0,-3.7,-1.4
COc1ccccc1-c1c(NC(=O)C(C)C)n(C)c2ccccc2c1=O,-0.2,-0.8,105.7*,-0.6,0.5,2.6
COc1cccc(C2(c3cccc(OC)c3)CC2C(=O)Nc2ccccc2Cl)c1 (centres undefined),-1.1,-0.7,76.6*,-1.0,-1.1,-1.2
O=Cc1ccc(C(=O)OCC(=O)Nc2ccc(F)cc2F)cc1,·,-2.2,-1.0,0.2,-1.0,·
CCCCn1c(Cc2ccccc2)n[nH]c1=S,0.0,-1.6,15.7,0.0,-3.2,-0.6
O=C(CCCc1ccccc1)N1CCN(c2ccc([N+](=O)[O-])cc2)CC1,0.5,-2.5,68.5*,-3.3,-1.6,3.7
COc1ccc(C2CCc3cc4c(cc3C2=NO)OCO4)cc1OC (centres undefined),·,·,49.2,-0.9,·,·
COC(=O)CCCC(=O)N1CCCC(C(=O)c2ccc(OC)cc2C)C1 (centres undefined),0.1,-3.1,4.7,6.7,-4.4,0.2
CC(C)N1CCc2c(sc(NC(=S)NC(=O)c3ccccc3)c2C#N)C1,8.5,0.7,-31.2,55.0*,0.6,10.0
C=CCn1c(SCC(=O)N2CCN(C(=O)c3ccco3)CC2)nc2sc(CC)cc2c1=O,-0.3,12.1*,-9.6,-0.8,-0.9,0.4
COc1cc(S(=O)(=O)N2CCN(C)CC2)ccc1Cl,0.1,-1.6,-5.3,0.5,-1.4,-0.5
O=[N+]([O-])c1cccnc1Sc1n[nH]c(-c2ccc(Cl)cc2)n1,0.1,-0.7,-16.5,1.3,-1.0,-1.9
COc1ccc(OC)c(CN2CCN(C(=O)c3ccc(S(=O)(=O)N4CCCCCC4)cc3)CC2)c1,·,·,10.1,2.5,·,·
CC(C)(C)C(=O)NC(=S)NNC(=O)C(c1ccccc1)c1ccccc1,113.7*,-2.1,-116.9,191.6*,-2.5,167.6*
COc1ccccc1C#Cc1ccc2c(=O)c3ccccc3n(C)c2c1,·,0.0,-2.0,-1.1,6.8*,·
O=Cc1coc2c(ccc3ccccc32)c1=O,·,0.7,·,·,31.9*,·
COC(=O)c1ccc(NC(=O)CN2C(=O)CSC2=O)cc1,0.0,-1.6,-3.9,7.8,-2.1,1.9
CC(C)OCCCNC(=O)c1cc2c(=O)n(C)c3ccccc3c2n1C,0.1,10.4*,21.8,-0.4,0.2,0.1
CCC/C=C/c1ccc(CN2C(CC(C)C)C(=O)N(Cc3cn(CCOCOC)nn3)CCS2(=O)=O)cc1 (centres undefined),·,·,-8.7,-0.5,·,·
COc1cc(C=C2CCCC(=Cc3ccc(OCC4CO4)c(OC)c3)C2=O)ccc1OCC1CO1 (centres undefined),·,·,-2.4,15.4,·,·
c1ccc(-n2nnnc2Oc2ccc(-n3ccnc3)cc2)cc1,0.2,10.9*,-3.0,4.2,-3.5,0.2
Cc1cc(/C=C2\SC(=S)N(C)C2=O)c(C)n1-c1cccc(O)c1,-0.2,3.8,-4.1,10.5,0.1,0.1
